Compound activity from PubChem.
Env fusion inh = HIV envelope-mediated fusion inhibition; inhibition, % at 12.3 µM; hit rate 1.1% among 360,000; HeLa-JRFL Env/CEM21 cell fusion, luciferase;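 active = mean replicate inhibition score of at least 50 and every replicate individually at or above 50; inconclusive = only one of the two criteria met; inactive = mean below 50 and not all replicates reaching 50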;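 note: 0% = plate neutral controls and 100% = maraviroc near 300 nM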
PGC1a acetyl inh = PGC1a acetylation modulation, inhibitor mode | U2OS PGC1a acetylation, AlphaScreen anti-acetyl-lysine; with virally co-expressed GCN5 acetyltransferase | inhibition, % at 15.6 µM | hit rate 0.17% among 350,000;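 active = every replicate shows inhibition of at least 40%; inconclusive = mean inhibition at least 40% but some replicate below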;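 note: 0% = neutral control wells and 100% = positive control wells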
EWS-Fli block = inhibitors of EWS/Fli oncoprotein transcriptional activity; A673 NR0B1-luciferase reporter, viability-normalised; inhibition, % at 12.6 µM; hit rate 0.67% among 350,000;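 active = mean inhibition of at least 50% after viability correction, with every replicate also passing that limit; inconclusive = mean reaches 50% but only one of two replicates passes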;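 note: firefly luciferase signal divided by Alamar Blue viability fluorescence both relative to DMSO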
PAX8 reporter = lowers PAX8-driven luciferase in RMG-I cells | hit rate 1.2% among 360,000 | inhibition, % at 12.6 µM | RMG-I TPO-luciferase reporter, SteadyGlo, 24 h | AID 652154;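 active = mean replicate inhibition at least 60% with every replicate also reaching 60%; inconclusive = only one of the two criteria is met; inactive = mean below 60% and not all replicates reaching 60%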;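 note: luciferase light reporting Pax8 driven TPO promoter activity; plate controls were median of neutral control wells for no effect and mitoxantrone controls for full effect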
FN deposition inh = fibronectin deposition inhibition | hit rate 0.086% among 350,000 | inhibition, % at 12.6 µM | AID 743247 | AH1F fibroblasts, Alexa488-fibronectin deposition fluorescence, overnight;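 active = mean inhibition across replicates of 30% or more, regardless of how many single replicates reach that level; inconclusive = mean under 30% yet at least half of replicates reach 30%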;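 note: positive control wells lacked labelled fibronectin entirely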
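Assay system: AH1F fibroblasts assembling fluorescent fibronectin matrix; Amount: 10000 AH1F cells per well; Buffer or medium: DMEM, 2% serum; Probe or stimulus: Alexa488-fibronectin, 24 nM final in well; Doses: single compound dose, delivered by pin transfer; Incubation: 1 h adhesion, overnight exposure; Measured by: fluorescence 485/525 nm; Read-out: fibronectin deposition inhibition.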
F508del corr = CFTR F508del correction in bronchial cells. CFBE cells, YFP halide quenching; stimulated with forskolin plus potentiator P3; % fluorescence drop versus neutral controls. activity (quench increase), % at 7.58 µM. hit rate 0.36% among 350,000. AID 720511;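 active = mean added fluorescence quench of at least 8% versus neutral control, with both replicates also reaching 8%; inconclusive = only one of the mean or replicate conditions met; inactive = mean below 8% and not both replicates reaching 8%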;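 note: cells transiently co-express mutant CFTR-F508del with the halide-sensitive YFP; corrector assay measuring rescue of mutant channel to the surface after 24 h compound exposure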
Active calls of the source: *; i = inactive; ? = inconclusive; / = no result shown; [ ] = dose if it differs, or a comment. A selection: hits, their analogues and other compounds. The true share with any hit is near 2.3%.

SMILES	Env fusion inh	PGC1a acetyl inh	EWS-Fli block	PAX8 reporter	FN deposition inh	F508del corr
Cc1noc(C)c1NC(=O)N[C@@H]1C=C[C@@H](CC(=O)NCc2ccc(Cl)c(Cl)c2)O[C@H]1CO	5[16.7 µM]	-1	10	4	0	0
Cc1cc(C)cc(C(=O)NCC(=O)OCc2cc([N+](=O)[O-])cc3c2OCOC3)c1	20	2	-12	12	/	13*
S=C(NCCCN1CCOCC1)N1CCN(c2nc(-c3ccc(Cl)cc3)cs2)CC1	75*	/	28	39	3	-1
Cn1c(CCN2CCOCC2)nc2cc(NS(=O)(=O)c3ccccc3)ccc21	6	4	1	23	-18	0
COc1ccccc1NC(=O)N[C@H]1C=C[C@H](CC(=O)N[C@H](C)c2ccccc2)O[C@@H]1CO	14[16.7 µM]	-1	-51	3	-20	1
O=C(CCNS(=O)(=O)c1cccc(C(F)(F)F)c1)NC1CC1	/	/	-2	-17	-3	16*
CNC[C@@H]1Oc2ccc(N)cc2C(=O)N(C)C[C@H]1C	/	/	/	/	3	/
C[C@H](CO)N1C[C@H](C)[C@@H](CN(C)Cc2ccc3c(c2)OCO3)OCc2ccccc2-c2c(n(C)c3ccccc23)C1=O	/	/	/	/	-2	/
c1ccc2c(c1)C1=NCCN1c1ccccc1-2	i	/	35	-31	-5	11*
CN(N=Nc1nc[nH]c1C(N)=O)C1CCCCC1	56*	0	-11	100*	0	2
Cc1noc(C)c1S(=O)(=O)N(C)C[C@@H]1OCCCC[C@H](C)Oc2ccc(NC(=O)NC(C)C)cc2C(=O)N([C@H](C)CO)C[C@H]1C	34[16.7 µM]	6	-8	4	-12	2
COCC(=O)N(C)C[C@@H]1Oc2cc(C#CCC3CCCC3)ccc2S(=O)(=O)N([C@@H](C)CO)C[C@H]1C	22[16.7 µM]	3	9	71*	/	0
C[C@H](O)C#Cc1ccc2c(c1)O[C@@H](CN(C)Cc1ccncc1)[C@H](C)CN([C@@H](C)CO)S2(=O)=O	7[16.7 µM]	-12	-3	/	0	-1
COc1cc(OC)cc(C(=O)O/N=C(\N)c2ccccn2)c1	-39	10	-75	-11	-6	2
C[C@H]1CN([C@@H](C)CO)S(=O)(=O)c2ccc(C#Cc3ccc(F)cc3)cc2O[C@H]1CN(C)C(=O)NC1CCCC1	35[16.7 µM]	28	23	/	-7	8.6*
CCOC(=O)NC(=O)CSc1nnnn1-c1ccc(C)cc1	-34	94*	/	-3	2	/
CCCCN(C)C(=O)c1oc2ccc(S(=O)(=O)N3CCCCCC3)cc2c1C	61*	-6	/	/	1	/
COc1ccc(S(=O)(=O)N(C)C[C@@H]2OCCCC[C@@H](C)Oc3ccc(NS(=O)(=O)c4ccc(F)cc4)cc3C(=O)N([C@@H](C)CO)C[C@H]2C)cc1	11[16.7 µM]	-10	-8	-5	9	-2
C[C@H](CO)N1C[C@H](C)[C@H](CN(C)CC2CC2)Oc2cc(-c3cccc(F)c3)ccc2S1(=O)=O	9[16.7 µM]	-13	2	/	-2	-1
O=C(Cc1ccncc1)NCC[C@@H]1CC[C@H](NC(=O)C2CCCCC2)[C@H](CO)O1	0[16.7 µM]	4	-2	30	/	-1
COC(=O)COc1ccc(/C=N/NC(=O)CN(c2ccccc2OC)S(=O)(=O)c2ccccc2)cc1	-29	/	34	69*	-4	-4
CCn1c2ccccc2c2cc(NC(=O)CNCc3ccccc3OC)ccc21	17	/	57*	16	14	3
Cc1ccc2nc(NC(=O)CSCC(=O)OCC(=O)c3ccc(Br)cc3)sc2c1	73*	/	/	24	-6	/
Cc1ccc(-c2csc3ncn(CC#N)c(=O)c23)cc1	-38	-6	/	5	6	/
Cc1noc(C)c1NC(=O)N(C)C[C@@H]1Oc2ncc(C#CC3CCCC3)cc2C(=O)N([C@@H](C)CO)C[C@H]1C	-5[16.7 µM]	19	1	-14	-13	0
C[C@H]1CN([C@@H](C)CO)S(=O)(=O)c2ccc(-c3ccc(F)cc3)cc2O[C@H]1CN(C)C(=O)C1CC1	10[16.7 µM]	-3	3	/	-4	-4
Cc1noc(C)c1S(=O)(=O)Nc1ccc2c(c1)CC(=O)N([C@H](C)CO)C[C@@H](C)[C@H](CN(C)Cc1ccc(Cl)c(Cl)c1)O2	-24[16.7 µM]	-5	3	3	0	1
COc1cc(-c2nc(-c3cccc(C)c3)no2)cc(OC)c1OC	-11	4	/	/	-7	/
Cc1ccc(S(=O)(=O)N(C)C[C@H]2Oc3c(NC(=O)Nc4cccc5ccccc45)cccc3C(=O)N([C@@H](C)CO)C[C@@H]2C)cc1	-24	-15	3	103*	13	4
